According to ChEMBL document CHEMBL1157765, “Synthesis of DOTA-conjugated multimeric [Tyr3]octreotide peptides via a combination of Cu(I)-catalyzed "click" cycloaddition and thio acid/sulfonyl azide "sulfo-click" amidation and their in vivo evaluation” (J Med Chem, 2010):

Legend:
[1] = tested on: Stomach; experiment: Biodistribution in stomach of BALB/c mouse bearing rat AR42J cells at 0.37 MBq, iv after 6 hrs; type: ADME, organism-based, AR-42J; details: in vivo
Outline: (§1)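 AR42J tumor grown in right flank of male BALB/c nude mice (20-25 g, 6-8 weeks) by sc injection of 5 × 10⁶ cells; used after ~2 weeks at 4-6 mm diameter. Groups of five received 0.37 MBq (0.1 μg) ¹¹¹In-DOTA conjugate iv via tail vein (labeled in 0.25 M NH₄OAc pH 5.5, 95 °C, 15 min). Tissues dissected at 2, 6 or 24 h, weighed, γ-counted against 1% injected-activity standards; %ID/g, mean ± SD.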

[2] = tested on: Blood; experiment: Biodistribution in blood of BALB/c mouse bearing rat AR42J cells at 0.37 MBq, iv after 24 hrs; type: ADME, organism-based, AR-42J; details: in vivo; outline: as §1
[3] = Biodistribution in adrenal gland of BALB/c mouse bearing rat AR42J cells at 0.37 MBq, iv after 2 hrs under cold condition; type: ADME, organism-based, AR-42J; details: in vivo
Outline: (§2)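 Receptor block: groups of three AR42J tumor-bearing male BALB/c nude mice co-injected iv via tail vein with 0.37 MBq (0.1 μg) ¹¹¹In-DOTA conjugate plus 50 μg octreotide. Killed by CO₂/O₂ at 2 h; blood, tumor and tissues dissected, weighed and γ-counted against 1% injected-activity standards; %ID/g reported as mean ± SD.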

[4] = tested on: Liver; experiment: Biodistribution in liver of BALB/c mouse bearing rat AR42J cells at 0.37 MBq, iv after 6 hrs; type: ADME, organism-based, AR-42J; details: in vivo; outline: as §1
[5] = Octanol-water partition coefficient, log D at pH 7.4; type: physicochemical
Outline: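 ¹¹¹In-labeled conjugate (~148 kBq) in PBS pH 7.4 mixed 1:1 with n-octanol and shaken 2 min. Phases separated by centrifugation (5 min, 250g); triplicate aliquots of each layer γ-counted. log D = log₁₀(octanol counts/aqueous counts), from at least two independent experiments.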

[6] = Biodistribution in tumor of BALB/c mouse bearing rat AR42J cells at 0.37 MBq, iv after 6 hrs; type: ADME, organism-based, Neoplasm, AR-42J; details: in vivo; outline: as §1
[7] = tested on: Blood; experiment: Biodistribution in blood of BALB/c mouse bearing rat AR42J cells at 0.37 MBq, iv after 2 hrs under cold condition; type: ADME, organism-based, AR-42J; details: in vivo; outline: as §2
[8] = tested on: Pancreas; experiment: Biodistribution in pancreas of BALB/c mouse bearing rat AR42J cells at 0.37 MBq, iv after 2 hrs; type: ADME, organism-based, AR-42J; details: in vivo; outline: as §1
[9] = tested on: Liver; experiment: Biodistribution in liver of BALB/c mouse bearing rat AR42J cells at 0.37 MBq, iv after 2 hrs under cold condition; type: ADME, organism-based, AR-42J; details: in vivo; outline: as §2
[10] = Biodistribution in adrenal gland of BALB/c mouse bearing rat AR42J cells at 0.37 MBq, iv after 6 hrs; type: ADME, organism-based, AR-42J; details: in vivo; outline: as §1
[11] = tested on: Kidney; experiment: Biodistribution in kidney of BALB/c mouse bearing rat AR42J cells at 0.37 MBq, iv after 2 hrs under cold condition; type: ADME, organism-based, AR-42J; details: in vivo; outline: as §2
[12] = tested on: Kidney; experiment: Biodistribution in kidney of BALB/c mouse bearing rat AR42J cells at 0.37 MBq, iv after 2 hrs; type: ADME, organism-based, AR-42J; details: in vivo; outline: as §1
[13] = molecular target: Somatostatin receptor type 2 (Rattus norvegicus, UniProt P30680); experiment: Displacement of [111In]DOTA0,Tyr3]octreotide from SSTR2 receptor in rat AR42J cells; type: cell-based, AR-42J
Chain of Somatostatin receptor type 2 (P30680 whole entry): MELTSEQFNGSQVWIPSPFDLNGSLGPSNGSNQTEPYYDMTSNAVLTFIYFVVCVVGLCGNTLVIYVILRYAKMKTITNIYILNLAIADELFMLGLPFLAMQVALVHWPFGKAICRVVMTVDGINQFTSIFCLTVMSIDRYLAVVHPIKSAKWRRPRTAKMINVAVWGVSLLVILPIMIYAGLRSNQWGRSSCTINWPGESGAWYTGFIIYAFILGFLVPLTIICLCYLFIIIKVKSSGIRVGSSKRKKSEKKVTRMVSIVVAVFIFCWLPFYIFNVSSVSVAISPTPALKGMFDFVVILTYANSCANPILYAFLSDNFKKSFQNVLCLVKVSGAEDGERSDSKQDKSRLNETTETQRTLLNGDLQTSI
Outline: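 AR42J cells (DMEM, 10% FCS, 37 °C, 5% CO₂) seeded 8 × 10⁵/well and grown to confluence, washed with DMEM + 0.1% BSA. Incubated 3 h at 37 °C with [¹¹¹In-DOTA⁰,Tyr³]octreotide tracer (40 000 dpm) and unlabeled peptide at 0.1-300 nM. Washed twice; cell-bound activity γ-counted. IC₅₀ from fitted sigmoidal displacement curves with 95% CI.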

[14] = Biodistribution in tumor of BALB/c mouse bearing rat AR42J cells at 0.37 MBq, iv after 24 hrs; type: ADME, organism-based, Neoplasm, AR-42J; details: in vivo; outline: as §1
[15] = tested on: Blood; experiment: Biodistribution in blood of BALB/c mouse bearing rat AR42J cells at 0.37 MBq, iv after 2 hrs; type: ADME, organism-based, AR-42J; details: in vivo; outline: as §1
[16] = Biodistribution in adrenal gland of BALB/c mouse bearing rat AR42J cells at 0.37 MBq, iv after 2 hrs; type: ADME, organism-based, AR-42J; details: in vivo; outline: as §1
[17] = tested on: Kidney; experiment: Biodistribution in kidney of BALB/c mouse bearing rat AR42J cells at 0.37 MBq, iv after 24 hrs; type: ADME, organism-based, AR-42J; details: in vivo; outline: as §1
[18] = tested on: Pancreas; experiment: Biodistribution in pancreas of BALB/c mouse bearing rat AR42J cells at 0.37 MBq, iv after 6 hrs; type: ADME, organism-based, AR-42J; details: in vivo; outline: as §1
[19] = tested on: Stomach; experiment: Biodistribution in stomach of BALB/c mouse bearing rat AR42J cells at 0.37 MBq, iv after 24 hrs; type: ADME, organism-based, AR-42J; details: in vivo; outline: as §1
[20] = Biodistribution in tumor of BALB/c mouse bearing rat AR42J cells at 0.37 MBq, iv after 2 hrs under cold condition; type: ADME, organism-based, Neoplasm, AR-42J; details: in vivo; outline: as §2
[21] = tested on: Kidney; experiment: Biodistribution in kidney of BALB/c mouse bearing rat AR42J cells at 0.37 MBq, iv after 6 hrs; type: ADME, organism-based, AR-42J; details: in vivo; outline: as §1
[22] = tested on: Liver; experiment: Biodistribution in liver of BALB/c mouse bearing rat AR42J cells at 0.37 MBq, iv after 24 hrs; type: ADME, organism-based, AR-42J; details: in vivo; outline: as §1
[23] = tested on: Pancreas; experiment: Biodistribution in pancreas of BALB/c mouse bearing rat AR42J cells at 0.37 MBq, iv after 2 hrs under cold condition; type: ADME, organism-based, AR-42J; details: in vivo; outline: as §2
[24] = tested on: Pancreas; experiment: Biodistribution in pancreas of BALB/c mouse bearing rat AR42J cells at 0.37 MBq, iv after 24 hrs; type: ADME, organism-based, AR-42J; details: in vivo; outline: as §1
[25] = tested on: Liver; experiment: Biodistribution in liver of BALB/c mouse bearing rat AR42J cells at 0.37 MBq, iv after 2 hrs; type: ADME, organism-based, AR-42J; details: in vivo; outline: as §1
[26] = Biodistribution in tumor of BALB/c mouse bearing rat AR42J cells at 0.37 MBq, iv after 2 hrs; type: ADME, organism-based, Neoplasm, AR-42J; details: in vivo; outline: as §1
[27] = tested on: Stomach; experiment: Biodistribution in stomach of BALB/c mouse bearing rat AR42J cells at 0.37 MBq, iv after 2 hrs under cold condition; type: ADME, organism-based, AR-42J; details: in vivo; outline: as §2
[28] = tested on: Blood; experiment: Biodistribution in blood of BALB/c mouse bearing rat AR42J cells at 0.37 MBq, iv after 6 hrs; type: ADME, organism-based, AR-42J; details: in vivo; outline: as §1
[29] = tested on: Stomach; experiment: Biodistribution in stomach of BALB/c mouse bearing rat AR42J cells at 0.37 MBq, iv after 2 hrs; type: ADME, organism-based, AR-42J; details: in vivo; outline: as §1
[30] = Biodistribution in adrenal gland of BALB/c mouse bearing rat AR42J cells at 0.37 MBq, iv after 24 hrs; type: ADME, organism-based, AR-42J; details: in vivo; outline: as §1
[31] = tested on: Spleen; experiment: Biodistribution in spleen of BALB/c mouse bearing rat AR42J cells at 0.37 MBq, iv after 6 hrs; type: ADME, organism-based, AR-42J; details: in vivo; outline: as §1
[32] = tested on: Spleen; experiment: Biodistribution in spleen of BALB/c mouse bearing rat AR42J cells at 0.37 MBq, iv after 2 hrs; type: ADME, organism-based, AR-42J; details: in vivo; outline: as §1
[33] = tested on: Spleen; experiment: Biodistribution in spleen of BALB/c mouse bearing rat AR42J cells at 0.37 MBq, iv after 24 hrs; type: ADME, organism-based, AR-42J; details: in vivo; outline: as §1
[34] = tested on: Spleen; experiment: Biodistribution in spleen of BALB/c mouse bearing rat AR42J cells at 0.37 MBq, iv after 2 hrs under cold condition; type: ADME, organism-based, AR-42J; details: in vivo; outline: as §2

Row | Drug uptake [1] | Drug uptake [2] | Drug uptake [3] | Drug uptake [4] | logD [5] | Drug uptake [6] | Drug uptake [7] | Drug uptake [8] | Drug uptake [9] | Drug uptake [10] | Drug uptake [11] | Drug uptake [12] | IC50 [13] | Drug uptake [14] | Drug uptake [15] | Drug uptake [16] | Drug uptake [17] | Drug uptake [18] | Drug uptake [19] | Drug uptake [20] | Compound | other results
1 | 6.11 % ID/g | 0.04 % ID/g | 2.38 % ID/g | 0.22 % ID/g | -2.2 | 21.32 % ID/g | 3.46 % ID/g | 2.92 % ID/g | 3.61 % ID/g | 0.78 % ID/g | 62.74 % ID/g | 54.19 % ID/g | 1.32 nM | 10.75 % ID/g | 0.27 % ID/g | 1.86 % ID/g | 2.53 % ID/g | 0.63 % ID/g | 2.83 % ID/g | 4.82 % ID/g | C[C@@H](O)[C@@H]1NC(=O)[C@H](CCCCN)NC(=O)[C@@H](Cc2c[nH]c3ccccc23)NC(=O)[C@H](Cc2ccc(O)cc2)NC(=O)[C@@H](NC(=O)[C@@H](Cc2ccccc2)NC(=O)CCCCCn2cc(COc3cccc(C(=O)NS(=O)(=O)CCNC(=O)CN4CCN(CC(=O)O)CCN(CC(=O)O)CCN(CC(=O)O)CC4)c3)nn2)CSSC[C@@H](C(=O)N[C@H](CO)[C@@H](C)O)NC1=O | Drug uptake [21]: 10.96 % ID/g; Drug uptake [22]: 0.09 % ID/g; Drug uptake [23]: 1.07 % ID/g; Drug uptake [24]: 0.17 % ID/g; Drug uptake [25]: 0.52 % ID/g; Drug uptake [26]: 42.33 % ID/g; Drug uptake [27]: 2.16 % ID/g; Drug uptake [28]: 0.13 % ID/g; Drug uptake [29]: 7.54 % ID/g; Drug uptake [30]: 0.63 % ID/g
2 | 1.4 % ID/g | 2.52 % ID/g | 54.56 % ID/g | 70.97 % ID/g | -0.71 | 1.03 % ID/g | 0.44 % ID/g | 1.02 % ID/g | 2.96 % ID/g | 18.98 % ID/g | 7.44 % ID/g | 4.62 % ID/g | 14 nM | 1.53 % ID/g | 0.27 % ID/g | 4.05 % ID/g | 10.6 % ID/g | 2.04 % ID/g | 1.13 % ID/g | 1.19 % ID/g | C[C@@H](O)[C@@H]1NC(=O)[C@H](CCCCN)NC(=O)[C@@H](Cc2c[nH]c3ccccc23)NC(=O)[C@H](Cc2ccc(O)cc2)NC(=O)[C@@H](NC(=O)[C@@H](Cc2ccccc2)NC(=O)CCCCCn2cc(COc3cc(OCc4cn(CCCCCC(=O)N[C@H](Cc5ccccc5)C(=O)N[C@H]5CSSC[C@@H](C(=O)N[C@H](CO)[C@@H](C)O)NC(=O)[C@H]([C@@H](C)O)NC(=O)[C@H](CCCCN)NC(=O)[C@@H](Cc6c[nH]c7ccccc67)NC(=O)[C@H](Cc6ccc(O)cc6)NC5=O)nn4)cc(C(=O)NCCOc4cc(OCCNC(=O)c5cc(OCc6cn(CCCCCC(=O)N[C@H](Cc7ccccc7)C(=O)N[C@H]7CSSC[C@@H](C(=O)N[C@H](CO)[C@@H](C)O)NC(=O)[C@H]([C@@H](C)O)NC(=O)[C@H](CCCCN)NC(=O)[C@@H](Cc8c[nH]c9ccccc89)NC(=O)[C@H](Cc8ccc(O)cc8)NC7=O)nn6)cc(OCc6cn(CCCCCC(=O)N[C@H](Cc7ccccc7)C(=O)N[C@H]7CSSC[C@@H](C(=O)N[C@H](CO)[C@@H](C)O)NC(=O)[C@H]([C@@H](C)O)NC(=O)[C@H](CCCCN)NC(=O)[C@@H](Cc8c[nH]c9ccccc89)NC(=O)[C@H](Cc8ccc(O)cc8)NC7=O)nn6)c5)cc(C(=O)NS(=O)(=O)CCNC(=O)CN5CCN(CC(=O)O)CCN(CC(=O)O)CCN(CC(=O)O)CC5)c4)c3)nn2)CSSC[C@@H](C(=O)N[C@H](CO)[C@@H](C)O)NC1=O | Drug uptake [31]: 23.92 % ID/g; Drug uptake [32]: 16.84 % ID/g; Drug uptake [21]: 7.65 % ID/g; Drug uptake [22]: 52.71 % ID/g; Drug uptake [23]: 0.29 % ID/g; Drug uptake [24]: 1.17 % ID/g; Drug uptake [33]: 20.26 % ID/g; Drug uptake [25]: 47.6 % ID/g; Drug uptake [26]: 0.52 % ID/g; Drug uptake [27]: 3.02 % ID/g; Drug uptake [34]: 23.45 % ID/g; Drug uptake [28]: 0.62 % ID/g; Drug uptake [29]: 1.04 % ID/g; Drug uptake [30]: 11.39 % ID/g
